{"source": "ChEMBL document CHEMBL1132220", "about": "(J Med Chem, 1999)", "key": {"[1]": {"molecular_target": "Somatostatin receptor type 1 (Homo sapiens, UniProt P30872)", "sequence (P30872 whole entry)": "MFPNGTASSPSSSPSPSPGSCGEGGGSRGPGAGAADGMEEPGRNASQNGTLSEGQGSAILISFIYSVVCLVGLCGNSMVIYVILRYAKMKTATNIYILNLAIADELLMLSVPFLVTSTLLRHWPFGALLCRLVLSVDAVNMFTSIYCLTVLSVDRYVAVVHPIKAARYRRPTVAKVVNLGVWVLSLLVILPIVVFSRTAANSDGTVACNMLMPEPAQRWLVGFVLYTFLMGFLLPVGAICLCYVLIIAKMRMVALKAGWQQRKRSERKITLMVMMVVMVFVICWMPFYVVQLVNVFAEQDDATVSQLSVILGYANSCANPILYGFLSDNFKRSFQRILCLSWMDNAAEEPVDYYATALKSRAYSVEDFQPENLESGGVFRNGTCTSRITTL", "experiment": "The compound was tested for binding affinity against human Somatostatin receptor type 1", "how_it_was_run": "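Membranes from CHO-K1 cells transfected with the cloned human receptor. Terminated by filtration on PEI-soaked GF/C filters. Nonspecific binding defined with 1.0 μM SRIF. Mean ± SEM; single values are from one experiment.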"}, "[2]": {"molecular_target": "Somatostatin receptor type 3 (Homo sapiens, UniProt P32745)", "sequence (P32745 whole entry)": "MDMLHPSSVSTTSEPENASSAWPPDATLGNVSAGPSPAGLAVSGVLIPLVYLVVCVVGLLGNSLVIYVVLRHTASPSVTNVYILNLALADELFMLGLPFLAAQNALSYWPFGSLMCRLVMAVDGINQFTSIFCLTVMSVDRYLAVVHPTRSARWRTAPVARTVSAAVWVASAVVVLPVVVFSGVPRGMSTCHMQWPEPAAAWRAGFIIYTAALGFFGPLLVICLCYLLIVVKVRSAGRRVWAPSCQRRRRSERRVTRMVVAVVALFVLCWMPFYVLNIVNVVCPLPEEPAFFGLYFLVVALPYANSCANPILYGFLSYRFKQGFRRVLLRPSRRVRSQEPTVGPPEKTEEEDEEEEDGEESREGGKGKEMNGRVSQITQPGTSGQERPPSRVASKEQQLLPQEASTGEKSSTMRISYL", "experiment": "The compound was tested for binding affinity against human Somatostatin receptor type 3", "how_it_was_run": "(§1)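 CHO-K1 cells stably transfected (calcium phosphate) with cloned human sst3 or sst4. Membranes made in ice-cold 50 mM Tris-HCl, resuspended in 10 mM Tris-HCl, then incubated 30 min at 37 °C with 0.05 nM [125I]Tyr11-SRIF in HEPES pH 7.4 with BSA, MgCl2 and protease inhibitors. Filtered on GF/C; nonspecific binding with 1.0 µM SRIF. Mean ± SEM, or one experiment.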"}, "[3]": {"molecular_target": "Somatostatin receptor type 4 (Homo sapiens, UniProt P31391)", "sequence (P31391 whole entry)": "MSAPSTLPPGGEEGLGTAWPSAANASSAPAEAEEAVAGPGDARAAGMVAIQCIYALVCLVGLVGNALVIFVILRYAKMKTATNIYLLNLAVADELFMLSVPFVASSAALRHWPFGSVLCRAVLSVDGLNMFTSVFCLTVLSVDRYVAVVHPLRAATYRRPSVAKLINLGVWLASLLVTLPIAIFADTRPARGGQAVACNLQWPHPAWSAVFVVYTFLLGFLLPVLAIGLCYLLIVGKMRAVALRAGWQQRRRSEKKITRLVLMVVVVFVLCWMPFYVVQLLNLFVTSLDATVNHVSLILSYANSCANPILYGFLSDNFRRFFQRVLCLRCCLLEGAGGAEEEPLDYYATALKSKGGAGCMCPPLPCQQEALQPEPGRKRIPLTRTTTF", "experiment": "The compound was tested for binding affinity against human Somatostatin receptor type 4", "how_it_was_run": "as §1"}, "[4]": {"molecular_target": "Somatostatin receptor type 2 (Homo sapiens, UniProt P30874)", "sequence (P30874 whole entry)": "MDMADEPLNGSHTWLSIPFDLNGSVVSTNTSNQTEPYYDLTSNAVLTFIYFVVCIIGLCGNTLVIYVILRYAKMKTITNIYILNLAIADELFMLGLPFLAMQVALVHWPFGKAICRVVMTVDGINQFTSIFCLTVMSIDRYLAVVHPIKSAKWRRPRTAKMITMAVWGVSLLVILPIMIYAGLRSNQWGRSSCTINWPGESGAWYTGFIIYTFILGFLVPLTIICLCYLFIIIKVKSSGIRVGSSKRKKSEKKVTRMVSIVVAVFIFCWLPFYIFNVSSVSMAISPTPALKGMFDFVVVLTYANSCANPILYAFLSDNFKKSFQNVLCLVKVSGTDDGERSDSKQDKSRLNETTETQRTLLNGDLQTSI", "experiment": "The compound was tested for binding affinity against human Somatostatin receptor type 2", "how_it_was_run": "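Membranes from CHO-K1 cells transfected with the cloned human sst2. Incubated 30 min at 37 °C with 0.05 nM [125I]MK-678 in HEPES pH 7.4 with BSA, MgCl2, Trasylol, bacitracin and PMSF. Filtration on PEI-soaked GF/C filters. Nonspecific binding defined with 1.0 μM SRIF. Mean ± SEM; single values are from one experiment.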"}, "Somatostatin receptor": {"molecular_target": "Somatostatin receptor", "experiment": "Antagonism of in vitro SRIF inhibition of GH release in rat in vitro pituitary cell assay", "format": "functional, cell-based", "settings": "pituitary gland cell", "how_it_was_run": "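Dispersed adult male rat anterior pituitary cells (trypsin/DNase), about 200 000 cells/well, cultured 4–5 days at 37 °C. GH measured by double-antibody RIA. IC50 versus SRIF, mean ± SEM of n dose–response curves.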"}}}
{"smiles": "C[C@@H](O)[C@@H]1NC(=O)[C@H](CCCCN)NC(=O)[C@@H](Cc2c[nH]c3ccccc23)NC(=O)[C@H](Cc2ccc(O)cc2)NC(=O)[C@H](NC(=O)[C@@H](N)Cc2ccc(Cl)cc2)CSSC[C@@H](C(=O)N[C@@H](Cc2ccc3ccccc3c2)C(N)=O)NC1=O", "values": [{"measurement": "Ki", "setting": "[1]", "value": "> 1000", "unit": "nM"}, {"measurement": "Ki", "setting": "[2]", "value": 93, "unit": "nM"}, {"measurement": "Ki", "setting": "[3]", "value": "> 1000", "unit": "nM"}, {"measurement": "Ki", "setting": "[4]", "value": 26, "unit": "nM"}, {"measurement": "IC50", "setting": "Somatostatin receptor", "value": 1.1, "unit": "nM"}]}
{"smiles": "CC(C)[C@H]1NC(=O)[C@H](CCCCN)NC(=O)[C@@H](Cc2c[nH]c3ccccc23)NC(=O)[C@H](Cc2cccnc2)NC(=O)[C@@H](NC(=O)[C@@H](N)Cc2ccc3ccccc3c2)CSSC[C@H](C(=O)N[C@@H](Cc2ccc3ccccc3c2)C(N)=O)NC1=O", "values": [{"measurement": "IC50", "setting": "Somatostatin receptor", "value": 15, "unit": "nM"}]}
{"smiles": "CC(C)C[C@@H]1NC(=O)[C@H](CCCCN)NC(=O)[C@@H](Cc2c[nH]c3ccccc23)NC(=O)[C@H](Cc2cccnc2)NC(=O)[C@@H](NC(=O)[C@@H](N)Cc2ccc3ccccc3c2)CSSC[C@@H](C(=O)N[C@@H](Cc2ccc3ccccc3c2)C(N)=O)NC1=O", "values": [{"measurement": "IC50", "setting": "Somatostatin receptor", "value": 48, "unit": "nM"}]}
{"smiles": "CC(C)[C@H]1NC(=O)[C@H](CCCCN)NC(=O)[C@@H](Cc2c[nH]c3ccccc23)NC(=O)[C@H](Cc2c[nH]cn2)NC(=O)C(NC(=O)[C@@H](N)Cc2ccc(F)cc2)CSSCC(C(=O)N[C@@H](Cc2ccc(F)cc2)C(N)=O)NC1=O", "note": "(stereo in doubt)", "values": [{"measurement": "IC50", "setting": "Somatostatin receptor", "value": 105, "unit": "nM"}]}
{"smiles": "CC(C)[C@H]1NC(=O)[C@H](CCCCN)NC(=O)[C@@H](Cc2c[nH]c3ccccc23)NC(=O)[C@H](Cc2cccnc2)NC(=O)[C@@H](NC(=O)[C@@H](N)Cc2ccc3ccccc3c2)CSSC[C@H](C(=O)N[C@H](C(N)=O)C(c2ccccc2)c2ccccc2)NC1=O", "values": [{"measurement": "IC50", "setting": "Somatostatin receptor", "value": 91, "unit": "nM"}]}
{"smiles": "CC(C)[C@@H]1NC(=O)[C@H](CCCCN)NC(=O)[C@@H](Cc2c[nH]c3ccccc23)NC(=O)[C@H](Cc2ccc(O)c(I)c2)NC(=O)C(NC(=O)[C@@H](N)Cc2ccc3ccccc3c2)CSSCC(C(=O)N[C@@H](Cc2ccc3ccccc3c2)C(N)=O)NC1=O", "note": "(stereo in doubt)", "values": [{"measurement": "IC50", "setting": "Somatostatin receptor", "value": 20, "unit": "nM"}]}
{"smiles": "C[C@@H]1NC(=O)[C@H](CCCCN)NC(=O)[C@@H](Cc2c[nH]c3ccccc23)NC(=O)[C@H](Cc2cccnc2)NC(=O)[C@@H](NC(=O)[C@@H](N)Cc2ccc3ccccc3c2)CSSC[C@@H](C(=O)N[C@@H](Cc2ccc3ccccc3c2)C(N)=O)NC1=O", "values": [{"measurement": "IC50", "setting": "Somatostatin receptor", "value": 425, "unit": "nM"}]}
{"smiles": "CC(C)[C@H]1NC(=O)[C@H](CCCCN)NC(=O)[C@@H](Cc2c[nH]c3ccccc23)NC(=O)[C@H](Cc2cccnc2)NC(=O)[C@@H](NC(=O)[C@@H](N)Cc2ccc(F)cc2)CSSC[C@H](C(=O)N[C@@H](Cc2ccc(F)cc2)C(N)=O)NC1=O", "values": [{"measurement": "IC50", "setting": "Somatostatin receptor", "value": 87, "unit": "nM"}]}
{"smiles": "CC(C)[C@H]1NC(=O)[C@H](CCCCN)NC(=O)[C@@H](Cc2c[nH]c3ccccc23)NC(=O)[C@H](Cc2cccnc2)NC(=O)[C@@H](NC(=O)[C@@H](N)Cc2ccccc2F)CSSC[C@H](C(=O)N[C@@H](Cc2ccccc2F)C(N)=O)NC1=O", "values": [{"measurement": "IC50", "setting": "Somatostatin receptor", "value": 114, "unit": "nM"}]}
{"smiles": "CC(C)[C@H]1NC(=O)[C@H](CCCCN)NC(=O)[C@@H](Cc2c[nH]c3ccccc23)NC(=O)[C@H](Cc2cccnc2)NC(=O)[C@@H](NC(=O)[C@@H](N)Cc2ccc(Cl)cc2)CSSC[C@H](C(=O)N[C@@H](Cc2ccc(Cl)cc2)C(N)=O)NC1=O", "values": [{"measurement": "IC50", "setting": "Somatostatin receptor", "value": 3, "unit": "nM"}]}
{"smiles": "CC(C)[C@H]1NC(=O)[C@H](CCCCN)NC(=O)[C@@H](Cc2c[nH]c3ccccc23)NC(=O)[C@H](Cc2cccnc2)NC(=O)[C@@H](NC(=O)[C@@H](N)Cc2ccc(I)cc2)CSSC[C@H](C(=O)N[C@@H](Cc2ccc(I)cc2)C(N)=O)NC1=O", "values": [{"measurement": "IC50", "setting": "Somatostatin receptor", "value": 4, "unit": "nM"}]}
{"smiles": "CC(C)[C@H]1NC(=O)[C@H](CCCCN)NC(=O)[C@@H](Cc2c[nH]c3ccccc23)NC(=O)[C@H](Cc2cccnc2)NC(=O)[C@@H](NC(=O)[C@@H](N)Cc2ccc(Cl)cc2)CSSC[C@H](C(=O)N[C@@H](Cc2ccc3ccccc3c2)C(N)=O)NC1=O", "values": [{"measurement": "IC50", "setting": "Somatostatin receptor", "value": 2.6, "unit": "nM"}]}
{"smiles": "CC(C)(C)C[C@@H]1NC(=O)[C@H](CCCCN)NC(=O)[C@@H](Cc2c[nH]c3ccccc23)NC(=O)[C@H](Cc2cccnc2)NC(=O)C(NC(=O)[C@@H](N)Cc2ccc(Cl)cc2)CSSCC(C(=O)N[C@@H](Cc2ccc3ccccc3c2)C(N)=O)NC1=O", "note": "(stereo in doubt)", "values": [{"measurement": "IC50", "setting": "Somatostatin receptor", "value": 125, "unit": "nM"}]}
{"smiles": "C[C@@H](O)[C@@H]1NC(=O)[C@H](CCCCN)NC(=O)[C@@H](Cc2c[nH]c3ccccc23)NC(=O)[C@H](Cc2ccccc2)NC(=O)[C@@H](NC(=O)[C@@H](N)Cc2ccc(Cl)cc2)CSSC[C@@H](C(=O)N[C@@H](Cc2ccc3ccccc3c2)C(N)=O)NC1=O", "values": [{"measurement": "IC50", "setting": "Somatostatin receptor", "value": 1.4, "unit": "nM"}]}
{"smiles": "CC(C)[C@H]1NC(=O)[C@H](CCCCN)NC(=O)[C@@H](Cc2c[nH]c3ccccc23)NC(=O)[C@H](Cc2cccnc2)NC(=O)[C@@H](NC(=O)[C@@H](N)Cc2ccc3ccccc3c2)CSSC[C@H](C(=O)N[C@@H](Cc2ccc(F)cc2)C(N)=O)NC1=O", "values": [{"measurement": "IC50", "setting": "Somatostatin receptor", "value": 150, "unit": "nM"}]}
{"smiles": "CC(C)[C@H]1NC(=O)[C@H](CCCCN)NC(=O)[C@@H](Cc2c[nH]c3ccccc23)NC(=O)[C@H](Cc2cccnc2)NC(=O)[C@@H](NC(=O)[C@@H](N)Cc2ccc(F)cc2)CSSC[C@H](C(=O)N[C@@H](Cc2ccc3ccccc3c2)C(N)=O)NC1=O", "values": [{"measurement": "IC50", "setting": "Somatostatin receptor", "value": 6.5, "unit": "nM"}]}
{"smiles": "CC(C)[C@H]1NC(=O)[C@H](CCCCN)NC(=O)[C@@H](Cc2c[nH]c3ccccc23)NC(=O)[C@H](Cc2ccccn2)NC(=O)[C@@H](NC(=O)[C@@H](N)Cc2c(F)c(F)c(F)c(F)c2F)CSSC[C@H](C(=O)N[C@@H](Cc2c(F)c(F)c(F)c(F)c2F)C(N)=O)NC1=O", "values": [{"measurement": "IC50", "setting": "Somatostatin receptor", "value": 765, "unit": "nM"}]}
{"smiles": "CC[C@H](C)[C@H]1NC(=O)[C@H](CCCCN)NC(=O)[C@@H](Cc2c[nH]c3ccccc23)NC(=O)[C@H](Cc2ccc(O)cc2)NC(=O)[C@@H](NC(=O)[C@@H](N)Cc2ccc(-c3ccccc3)cc2)CSSC[C@@H](C(=O)N[C@@H](Cc2ccc(-c3ccccc3)cc2)C(N)=O)NC1=O", "values": [{"measurement": "IC50", "setting": "Somatostatin receptor", "value": 2110, "unit": "nM"}]}
{"smiles": "CC(C)[C@H]1NC(=O)[C@H](CCCCN)NC(=O)[C@@H](Cc2c[nH]c3ccccc23)NC(=O)[C@H](Cc2cccnc2)NC(=O)[C@@H](NC(=O)[C@@H](N)Cc2ccc(Br)cc2)CSSC[C@H](C(=O)N[C@@H](Cc2ccc(Br)cc2)C(N)=O)NC1=O", "values": [{"measurement": "IC50", "setting": "Somatostatin receptor", "value": 2.7, "unit": "nM"}]}
{"smiles": "C[C@@H](O)[C@@H]1NC(=O)[C@H](CCCCN)NC(=O)[C@@H](Cc2c[nH]c3ccccc23)NC(=O)[C@H](Cc2ccccn2)NC(=O)C(NC(=O)[C@@H](N)Cc2ccc(Cl)cc2)CSSCC(C(=O)N[C@@H](Cc2ccc3ccccc3c2)C(N)=O)NC1=O", "note": "(stereo in doubt)", "values": [{"measurement": "IC50", "setting": "Somatostatin receptor", "value": 135, "unit": "nM"}]}
{"smiles": "CC(C)[C@H]1NC(=O)[C@H](CCCCN)NC(=O)[C@@H](Cc2c[nH]c3ccccc23)NC(=O)[C@H](Cc2c[nH]cn2)NC(=O)C(NC(=O)[C@@H](N)Cc2cccc(F)c2)CSSCC(C(=O)N[C@@H](Cc2cccc(F)c2)C(N)=O)NC1=O", "note": "(stereo in doubt)", "values": [{"measurement": "IC50", "setting": "Somatostatin receptor", "value": 137, "unit": "nM"}]}
{"smiles": "CC(C)[C@H]1NC(=O)[C@H](CCCCN)NC(=O)[C@@H](Cc2c[nH]c3ccccc23)NC(=O)[C@H](Cc2cccnc2)NC(=O)[C@@H](NC(=O)[C@@H](N)Cc2ccc(C#N)cc2)CSSC[C@H](C(=O)N[C@@H](Cc2ccc(C#N)cc2)C(N)=O)NC1=O", "values": [{"measurement": "IC50", "setting": "Somatostatin receptor", "value": 51, "unit": "nM"}]}
{"smiles": "CC(C)[C@H]1NC(=O)[C@H](CCCCN)NC(=O)[C@@H](Cc2c[nH]c3ccccc23)NC(=O)[C@H](Cc2c[nH]cn2)NC(=O)C(NC(=O)[C@@H](N)Cc2ccccc2F)CSSCC(C(=O)N[C@@H](Cc2ccccc2F)C(N)=O)NC1=O", "note": "(stereo in doubt)", "values": [{"measurement": "IC50", "setting": "Somatostatin receptor", "value": 393, "unit": "nM"}]}
